Results published in ChEMBL document CHEMBL3091412, “Discovery of an irreversible HCV NS5B polymerase inhibitor” (Bioorg Med Chem Lett, 2013).
pEC50, pIC50: −log10 of the molar value. Active and inactive are the calls of the source. The calls are words filed in the database; no cut-off is given here.

Assays:
[1] = Irreversible inhibition of HCV1b NS5B delta21 polymerase by radiolabeled nucleotide incorporation assay; parameters: species or system Hepatitis C virus subtype 1b
[2] = system: Hepatitis C virus; assay: Antiviral activity against HCV Con1 in eplicon cells after 3 days by RT-PCR analysis; assay type: functional, organism-based, Hepacivirus hominis; conditions: isolate Con1, 72 h
Outline: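 HCV 1b-Con1 replicon cells seeded at 5000 cells/well one day before treatment; inhibitor in DMSO added as 10 serial twofold dilutions in duplicate (final 0.5% DMSO, 5% FBS). Harvested 3 days post dosing; replicon RNA quantified by real-time RT-PCR (Taqman), GAPDH RNA as endogenous control; EC50 calculated.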

[3] = system: Enterovirus C; assay: Inhibition of Poliovirus RNA-dependent RNA polymerase
[4] = system: Hepacivirus hominis; assay: Inhibition of HCV NS3 protease
[5] = system: Hepacivirus hominis; assay: Inhibition of HCV NS3 helicase
[6] = system: Human immunodeficiency virus; assay: Inhibition of HIV RNA-dependent DNA polymerase

SMILES | pIC50 [1] | pEC50 [2] | inhibition [3] | inhibition [4] | inhibition [5] | inhibition [6]
Cc1cc2c(-c3ccc[nH]c3=O)c(C(=O)O)n(Cc3cc(F)cnc3Cl)c2cc1F | 7.92 | 6.00 |  |  |  | 
Cc1cc2c(-c3ccc[nH]c3=O)c(C(=O)O)n(Cc3cc4ccccc4nc3Cl)c2cc1F |  |  | inactive | inactive | inactive | inactive
Cc1cc2c(-c3ccc[nH]c3=O)c(C(=O)O)n(Cc3cc4cc(F)c(F)cc4nc3Cl)c2cc1F | 8.00 | 7.52 |  |  |  | 
Cc1cc2c(-c3ccc[nH]c3=O)c(C(=O)O)n(Cc3c(Cl)nc4ccccc4c3Cl)c2cc1F | 7.22 | < 6.00 |  |  |  | 
Cc1cc2c(-c3ccc[nH]c3=O)c(C(=O)O)n(Cc3cnc4ccccc4c3Cl)c2cc1F | 8.22 | 7.70 |  |  |  | 
